Data from ChEMBL document CHEMBL4152363, “Andrographolide derivative as STAT3 inhibitor that protects acute liver damage in mice” (Bioorg Med Chem, 2018).
Active and inactive are the calls of the source. The calls are words filed in the database; no cut-off is given here.

Assays:
[1] = biological target: T1, Signal transducer and activator of transcription 3 (Homo sapiens, UniProt P40763); test: Inhibition of IFNgamma-stimulated STAT3 activation in human AD293 cells incubated with IFNgamma for 16 hrs followed by compound addition measured after 24 hrs by luciferase reporter gene assay; assay type: cell-based
T1 sequence (P40763 whole entry): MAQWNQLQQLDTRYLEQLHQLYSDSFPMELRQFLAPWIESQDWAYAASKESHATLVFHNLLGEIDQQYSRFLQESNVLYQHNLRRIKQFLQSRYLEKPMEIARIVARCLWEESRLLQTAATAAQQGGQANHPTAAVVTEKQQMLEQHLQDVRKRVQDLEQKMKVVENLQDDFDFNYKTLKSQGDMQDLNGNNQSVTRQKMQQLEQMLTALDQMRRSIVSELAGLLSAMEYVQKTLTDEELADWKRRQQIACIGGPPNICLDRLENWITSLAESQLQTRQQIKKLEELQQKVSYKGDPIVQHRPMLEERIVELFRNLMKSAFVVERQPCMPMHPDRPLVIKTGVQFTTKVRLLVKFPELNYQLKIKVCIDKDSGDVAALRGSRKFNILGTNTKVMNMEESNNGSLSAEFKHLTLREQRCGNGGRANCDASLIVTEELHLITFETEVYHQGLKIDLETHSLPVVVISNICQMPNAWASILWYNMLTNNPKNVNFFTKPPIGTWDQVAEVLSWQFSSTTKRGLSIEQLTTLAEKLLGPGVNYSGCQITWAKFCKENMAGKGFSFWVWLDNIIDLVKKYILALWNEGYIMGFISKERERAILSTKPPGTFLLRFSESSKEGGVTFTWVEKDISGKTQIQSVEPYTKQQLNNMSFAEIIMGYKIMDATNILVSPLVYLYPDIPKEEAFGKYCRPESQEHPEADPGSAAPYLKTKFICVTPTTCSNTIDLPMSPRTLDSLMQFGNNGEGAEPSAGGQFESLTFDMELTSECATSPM
In short: (§1)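 AD-293 or HeLa cells in DMEM/10% FBS stimulated with 20 pg/mL IFN-γ; compound treatment 24 h; luciferase activity measured in cell extracts; EC50 derived.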

[2] = system: Mus musculus; test: Reduction in serum AST level in CCL4-induced acute liver damage in Balb/c mouse at 30 mg/kg, po qd for 7 days measured after 16 hrs post CCL4 challenge […]; assay type: functional, organism-based
[3] = system: Mus musculus; test: In vivo inhibition of STAT3 expression level in CCL4-induced acute liver damage in Balb/c mouse assessed as decrease in nuclear STAT3 phosphorylation at 30 mg/kg, po qd for 7 days measured after 16 hrs post CCL4 challenge by hematoxylin staining based immunohistochemistry method; assay type: functional, organism-based
In short: (§2)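 Liver sections from mice dosed orally 30 mg/kg daily 7 days then sc CCl4, killed 16 h after; H2O2 block, goat serum/BSA/gelatin blocking 1 h RT, primary antibody (α-SMA, Ki67, PCNA or STAT3) 4 °C overnight, HRP secondary, DAB, hematoxylin counterstain; >30 fields at 400× quantified; n=5.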

[4] = system: Mus musculus; test: Hepatoprotective activity against CCL4-induced acute liver damage in Balb/c mouse assessed as increase in number of PCNA positive cells at 30 mg/kg, po qd for 7 days measured after 16 hrs post CCL4 challenge by hematoxylin staining based immunohistochemistry method; assay type: functional, organism-based; in short: as §2
[5] = biological target: T1, Signal transducer and activator of transcription 3; test: Inhibition of IFNgamma-stimulated STAT3 phosphorylation at Tyr705 residues in human AD293 cell lysates incubated with IFNgamma followed by compound addition at 10 uM by Western blot analysis
In short: (§3)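 AD-293 cells treated with 1 μg/mL IFN-γ alone or with compounds at 10 μM; phospho- and total STAT1 and STAT3 assessed by western blot; representative of at least three independent experiments.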

[6] = system: Mus musculus; test: Reduction in SMAD2 mRNA expression level in liver of CCL4-induced acute liver damage in Balb/c mouse at 30 mg/kg, po qd for 7 days measured after 16 hrs post CCL4 challenge by qRT-PCR method; assay type: functional, organism-based
In short: (§4)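 Mice given 30 mg/kg orally once daily 7 days before sc CCl4 (40% in olive oil, 10 ml/kg); livers harvested 16 h later, PBS-washed, stored at −70 °C for RNA extraction and transcript quantification; n=5, two independent experiments.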

[7] = system: Mus musculus; test: Hepatoprotective activity against CCL4-induced acute liver damage in Balb/c mouse assessed as decrease in number of necrotic cells at 30 mg/kg, po qd for 7 days measured after 16 hrs post CCL4 challenge by hematoxylin-eosin staining based light microscopy; assay type: functional, organism-based
In short: (§5)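 Male BalB/C mice given oral 30 mg/kg daily for 7 days, then sc CCl4 (40% in olive oil, 10 ml/kg); sacrificed 16 h later; livers fixed in 10% formaldehyde, paraffin sections stained with H&E or Masson's trichrome, light microscopy, ≥3 sections per liver; n=5, two experiments.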

[8] = system: Mus musculus; test: Reduction in Col3a1 mRNA expression level in CCL4-induced acute liver damage in Balb/c mouse at 30 mg/kg, po qd for 7 days measured after 16 hrs post CCL4 challenge by qRT-PCR method; assay type: functional, organism-based; in short: as §4
[9] = biological target: T2, Signal transducer and activator of transcription 1-alpha/beta (Homo sapiens) (UniProt P42224); test: Inhibition of IFNgamma-stimulated STAT1 phosphorylation at Tyr701 residues in human AD293 cell lysates incubated with IFNgamma followed by compound addition at 10 uM by Western blot analysis; in short: as §3
T2 sequence (whole entry): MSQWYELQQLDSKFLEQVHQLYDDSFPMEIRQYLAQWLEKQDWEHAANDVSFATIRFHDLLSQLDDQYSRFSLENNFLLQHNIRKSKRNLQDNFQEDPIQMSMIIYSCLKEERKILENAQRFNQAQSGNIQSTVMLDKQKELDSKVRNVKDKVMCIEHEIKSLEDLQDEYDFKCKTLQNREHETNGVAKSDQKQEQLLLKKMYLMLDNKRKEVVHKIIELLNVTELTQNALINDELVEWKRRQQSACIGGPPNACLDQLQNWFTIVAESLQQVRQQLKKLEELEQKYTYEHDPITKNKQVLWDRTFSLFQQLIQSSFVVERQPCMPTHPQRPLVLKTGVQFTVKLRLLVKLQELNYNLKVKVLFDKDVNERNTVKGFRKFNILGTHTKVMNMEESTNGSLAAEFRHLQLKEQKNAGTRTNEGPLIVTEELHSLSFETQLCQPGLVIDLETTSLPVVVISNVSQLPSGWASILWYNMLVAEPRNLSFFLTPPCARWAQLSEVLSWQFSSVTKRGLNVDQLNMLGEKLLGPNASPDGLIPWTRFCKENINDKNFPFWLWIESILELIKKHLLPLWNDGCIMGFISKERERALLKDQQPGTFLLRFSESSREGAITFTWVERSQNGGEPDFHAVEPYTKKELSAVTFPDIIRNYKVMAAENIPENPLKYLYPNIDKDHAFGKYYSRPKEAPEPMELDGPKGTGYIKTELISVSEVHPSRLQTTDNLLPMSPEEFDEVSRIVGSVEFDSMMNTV

[10] = biological target: T1, Signal transducer and activator of transcription 3; test: Inhibition of IFNgamma-stimulated STAT3 activation in human HeLa cells incubated with IFNgamma for 16 hrs followed by compound addition measured after 24 hrs by luciferase reporter gene assay; assay type: cell-based; in short: as §1
[11] = system: Mus musculus; test: Antifibrotic activity in CCL4-induced acute liver damage Balb/c mouse model assessed as decrease in collagen deposition in liver at 30 mg/kg, po qd for 7 days measured after 16 hrs post CCL4 challenge by masson trichome staining based assay; assay type: functional, organism-based; in short: as §5
[12] = system: AD293; test: Cytotoxicity against human AD293 cells; assay type: cell-based; conditions: ad293
In short: (§6)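 AD-293 or HeLa cells grown in high-glucose DMEM with 10% FBS and 1% penicillin-streptomycin; compound exposure 24 h; cytotoxicity reported as CC10.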

[13] = system: Mus musculus; test: Hepatoprotective activity against CCL4-induced acute liver damage in Balb/c mouse assessed as decrease in hepatic damage at 30 mg/kg, po qd for 7 days measured after 16 hrs post CCL4 challenge by hematoxylin-eosin staining based light microscopy; assay type: functional, organism-based; in short: as §5
[14] = system: Mus musculus; test: Reduction in SMAD4 mRNA expression level in liver of CCL4-induced acute liver damage in Balb/c mouse at 30 mg/kg, po qd for 7 days measured after 16 hrs post CCL4 challenge by qRT-PCR method; assay type: functional, organism-based; in short: as §4
[15] = system: HeLa; test: Cytotoxicity against human HeLa cells; assay type: cell-based; in short: as §6
[16] = system: Mus musculus; test: Hepatoprotective activity against CCL4-induced acute liver damage in Balb/c mouse assessed as increase in number of Ki67 positive cells at 30 mg/kg, po qd for 7 days measured after 16 hrs post CCL4 challenge by hematoxylin staining based immunohistochemistry method; assay type: functional, organism-based; in short: as §2
[17] = system: Mus musculus; test: Antiinflammatory activity in CCL4-induced acute liver damage Balb/c mouse model assessed as decrease in serum IL-6 levels at 30 mg/kg, po qd for 7 days measured after 16 hrs post CCL4 challenge; assay type: functional, organism-based
In short: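 BalB/C males dosed orally 30 mg/kg daily for 7 days, then sc CCl4 (40% in olive oil, 10 ml/kg); serum collected 16 h post-CCl4 after CO2 anaesthesia, stored at −70 °C until IL-6, MCP-1 or TGF-β analysis; n=5.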

EC50 [1]: 5.99 µM | inhibition [5]: > 50% | inhibition [9]: inactive | EC50 [10]: 5.9 µM
SMILES: CC(C)(C)[Si](C)(C)O[C@@H]1COC(=O)/C1=C/C[C@@H]1[C@]2(CC[C@H]3[C@@]1(C)CCC(=O)[C@@]3(C)CO)CO2
Activity [2]: inactive | inhibition [3]: Active | Activity [4]: Active | Activity [6]: inactive | Activity [7]: Active | Activity [8]: inactive | Activity [11]: Active | CC10 [12]: > 10 µM | Activity [13]: Active | Activity [14]: inactive | CC10 [15]: > 10 µM | Activity [16]: Active | Activity [17]: Active
